High-throughput results: PubChem, several laboratories
The list is not random: actives were taken first. Their share in the collection is about 4.3%.
Hep lipid drop – modulators of hepatic lipid droplet formation; AML12 mouse hepatocytes, oleate lipid droplets, BODIPY imaging; actives 0.4% (n = 240,000); inhibition, % at 6.5 µM;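 active = lipid droplet intensity inhibited by at least 50%, with more than 500 cells counted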
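Assay system: AML12 mouse liver cells | Compound dosing: One dose, 6.5 µM compound | Read-out basis: Droplet intensity reduction, % inhibition | Measured by: Fluorescence imaging, 20x objective, two fields per well | Schedule: Overnight treatment with compound plus oleate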
SR-BI DiI-HDL act – activators of SR-BI mediated HDL lipid uptake; CHO ldlA[mSR-BI] cells, DiI-HDL uptake fluorescence, 3 h; 100 = double the neutral-control signal; activation, % at 12.5 µM; actives 0.096% (n = 320,000); AID 504775;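 active = mean replicate activation of at least 60% and every replicate at or above 60%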
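material = CHO ldlA[mSR-BI] cells | medium = Ham's F12 with 0.5% BSA, HEPES 25 mM, pH 7.4 | reagent = fluorescent DiI-HDL, 10 µg/mL final | compound dosing = single-point compound dose | incubation = 3 h, 37 °C | measured by = bottom-read fluorescence, 550/595 nm | measure = HDL uptake via cellular fluorescence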
CR mimetic SO – caloric restriction mimetics inhibiting age-related superoxide in yeast; superoxide response (% of plate mean), % at 10 µM; AID 2690; actives 0.18% (n = 330,000); S. cerevisiae aged cells, superoxide DHE fluorescence; active compounds read low;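 active = superoxide response under a set limit, about three screen SD below normal, cut at about 65% in these data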;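 also: yeast aged for seven days with compound at 30 °C before DHE staining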
SMARCA2 activ – SMARCA2 function activation, primary screen; MG213 cells, MMTV-luciferase reporter, dexamethasone, overnight; activation, % at 9.1 µM; actives 1% (n = 370,000); in the data active = activation above about 7.8%
SR-BI DiI inh – inhibitors of mouse SR-BI mediated HDL lipid uptake; ldlA[mSR-BI] CHO cells, DiI-HDL uptake fluorescence, 3 h; inhibition, % at 12.5 µM; actives 0.96% (n = 320,000); AID 488896; Q61009;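 active = mean replicate inhibition of at least 70% and a set share of replicates each scoring 70 or more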
AHR act – activators of human aryl hydrocarbon receptor | P35869 | AHR-responsive luciferase reporter cells, luminescence | activation, % at 5 µM | actives 2.5% (n = 320,000) | AID 2796; in the data active = activation above about 47%
Large screens that a line does not name were inactive.

Nc1cc(Cl)ccc1Oc1ccccc1	none (no result: Hep lipid drop)
Cc1ccsc1/C=N/n1c(-c2ccco2)n[nH]c1=S	none (no result: Hep lipid drop)
COc1ccccc1-c1cc2ccccc2[nH]1	AHR act 64
CN(C)CCN(C(=O)c1ccc(S(=O)(=O)N(C)c2ccccc2)cc1)c1nc2ccc(Cl)cc2s1	SMARCA2 activ 14
COc1ccc(C(=O)Nc2ccc(N3CCCC3)cc2)cc1OC	SR-BI DiI inh 74 (no result: AHR act)
Cn1c(=N)n(CC(=O)c2ccc(Cl)c(Cl)c2)c2ccccc21	AHR act 54
C/C(=N\Nc1cc(-c2ccccc2)nc(-c2ccc(Br)cc2)n1)c1cccc(N)c1	AHR act 71 (no result: Hep lipid drop)
Cc1ccc(S(=O)(=O)c2nc(S(C)(=O)=O)sc2N2CCC(C)CC2)cc1	SMARCA2 activ 7.8
CCCCN(C)c1c2c(nc3ncnn13)CCCC2	none (no result: Hep lipid drop, SR-BI DiI-HDL act, CR mimetic SO, SR-BI DiI inh, AHR act)
COc1ccc2c(c1)CCC1C2=NN(/C(C)=C/C(C)=O)C1c1cccc(F)c1 (configuration not stated)	none
Cc1nc2c(C(=O)NCCc3ccccc3)c[nH]n2c(=O)c1Cl	none (no result: Hep lipid drop)
COc1cc(/C=C2\SC(=Nc3ccccc3)N(CCc3c[nH]c4ccccc34)C2=O)ccc1OC(C)C(=O)O (configuration not stated)	none
Cc1c(C(=O)O)oc2c1ccc1ccccc12	none (no result: Hep lipid drop)
COc1ccccc1CCn1cnc(-c2ccc(OC)c(OC)c2)c1CC(C)C	none (no result: Hep lipid drop, SR-BI DiI-HDL act, CR mimetic SO, SR-BI DiI inh, AHR act)
CCOC(=O)c1sc(NC(=O)Nc2ccc(Cl)cc2)cc1C	SR-BI DiI inh 76
Cc1ccc(NC(=O)CCC(=O)NNC(=O)COc2ccccc2)cc1C	AHR act 68
CCOC(=O)c1csc(NC(=O)c2ccc(OC)c(OC)c2)n1	SR-BI DiI inh 77 (no result: Hep lipid drop)
O=C(NC(=S)Nc1ccccc1N1CCCCC1)c1ccccc1	none
O=[N+]([O-])c1ccc(CN2[C@H](COCc3ccccc3)C=CS2(=O)=O)cc1	none (no result: Hep lipid drop, SR-BI DiI-HDL act, CR mimetic SO, SR-BI DiI inh, AHR act)
Cc1cc(C)cc(C(=O)OCCCN(C)C2CN(Cc3cn(Cc4ccccc4C(F)(F)F)nn3)S(=O)(=O)C2)c1 (configuration not stated)	none (no result: Hep lipid drop, SR-BI DiI-HDL act, CR mimetic SO, SR-BI DiI inh, AHR act)
COc1ccccc1OCC(=O)Nc1oc(-c2ccccc2)c(-c2ccccc2)c1C#N	none
COc1ccc(OCC(=O)Nc2ccc(NC(=O)c3cccs3)c(OC)c2)cc1	none
Cc1nc(Nc2ccccc2)c2oc3ccc(Cl)cc3c2n1	AHR act 51
Cn1nc(Cc2cccc3ccccc23)c(C#N)c1N	none (no result: Hep lipid drop)
COc1cc2ccccc2cc1C(=O)NC(=S)Nc1ccc(C(=O)O)cc1	AHR act 52
C[C@H]1CN(S(=O)(=O)C(C)(C)C)[C@@H](CCO)/C1=C\c1ccccc1	none (no result: Hep lipid drop, SR-BI DiI-HDL act, CR mimetic SO, SR-BI DiI inh, AHR act)
CCOc1ccccc1NC(=O)/C=C/c1ccccc1[N+](=O)[O-]	SR-BI DiI inh 82, AHR act 63
COc1ccc(C(=O)Nc2nc3ccccc3c(=O)[nH]2)cc1	AHR act 74
CC(C)C(NC(=O)C12CC3CC(CC(C3)C1)C2)C(=O)N/N=C/C1=C(N2CCOCC2)C(=C\c2cccc([N+](=O)[O-])c2)/CC1 (configuration not stated)	SR-BI DiI inh 85
COc1ccc(NC(=O)Nc2cnccn2)cc1OC	none
Cc1ccc(OC2CCN(C(=O)[C@@H](Cc3ccccc3)NC(=O)[C@H]3O[C@@H](n4ccc(=O)[nH]c4=O)[C@H](O)[C@@H]3O)CC2)cc1	none (no result: Hep lipid drop, SR-BI DiI-HDL act, CR mimetic SO, SR-BI DiI inh, AHR act)
Cc1cccc(OC(=O)NCCOC(=O)N(O)c2ccc(Cl)cc2)c1	AHR act 53
CC(=O)c1ccc(N2CCN(S(=O)(=O)c3cc4[nH]c(=O)c(=O)[nH]c4cc3C)CC2)cc1	AHR act 47
COc1ccc(O)c(/C=N/NC(=O)c2ccc(N3CCCC3=O)cc2)c1	none (no result: SR-BI DiI-HDL act, SR-BI DiI inh)
O=C(N/N=C/c1cc(Br)ccc1O)c1cccc(N2CCCC2=O)c1	SR-BI DiI inh 106
COc1ccc(Cl)cc1NC(=O)Nc1cnccn1	AHR act 53
O=C(Nc1nc(-c2cccc3ccccc23)cs1)c1cnccn1	AHR act 49
COc1cccc(-c2sc3ccc(OC)cc3c2C#CCCO)c1	AHR act 69 (no result: Hep lipid drop)
O=C(Nc1cccc(NC(=O)c2ccc(F)cc2)c1)c1ccc(F)cc1	SR-BI DiI inh 76
